Laboratory results reported in publication PMC10809365 (ACS Omega, 2024).
One block for each compound: values may come before it.

Assays:
HiDapE [1] = target: T1, HiDapE (Haemophilus influenzae, UniProt P44514); assay: Thermal shift assay, HiDapE; assay type: binding
T1 sequence (P44514 1-377): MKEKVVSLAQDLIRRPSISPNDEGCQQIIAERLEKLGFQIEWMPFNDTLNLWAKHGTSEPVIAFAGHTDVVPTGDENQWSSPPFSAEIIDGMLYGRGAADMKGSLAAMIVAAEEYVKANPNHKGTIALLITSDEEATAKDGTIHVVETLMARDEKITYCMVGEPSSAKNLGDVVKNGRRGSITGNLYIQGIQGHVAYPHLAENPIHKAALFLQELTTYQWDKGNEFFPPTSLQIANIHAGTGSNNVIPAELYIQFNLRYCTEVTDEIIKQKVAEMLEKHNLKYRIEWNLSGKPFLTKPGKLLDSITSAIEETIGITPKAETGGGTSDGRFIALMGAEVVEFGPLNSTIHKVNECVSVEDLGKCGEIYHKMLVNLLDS

HiDapE [2] = target: T1, HiDapE; conditions: read-out: HiDapE IC50 (sulfate); previously published enzyme inhibition; cited from earlier work
AbDapE [3] = target: T2, AbDapE (Acinetobacter baumannii, UniProt A3M8H2); assay: Thermal shift assay, AbDapE native; assay type: binding; conditions: 16 μM AbDapE + 10× dye
T2 sequence (A3M8H2 whole entry): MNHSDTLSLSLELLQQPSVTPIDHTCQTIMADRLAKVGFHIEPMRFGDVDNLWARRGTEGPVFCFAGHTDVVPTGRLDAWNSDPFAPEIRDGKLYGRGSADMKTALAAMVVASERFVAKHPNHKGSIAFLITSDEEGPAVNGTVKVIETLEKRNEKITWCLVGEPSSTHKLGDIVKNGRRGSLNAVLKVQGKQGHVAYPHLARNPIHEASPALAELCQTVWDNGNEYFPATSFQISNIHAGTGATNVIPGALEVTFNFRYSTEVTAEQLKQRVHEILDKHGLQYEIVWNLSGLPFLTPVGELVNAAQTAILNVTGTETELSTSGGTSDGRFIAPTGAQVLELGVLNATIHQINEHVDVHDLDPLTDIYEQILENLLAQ
Method in brief: (§1)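 SYPRO Orange thermal melt at 10× dye in 50 mM HEPES pH 7.5, 10 µL triplicates. Protein is 16 µM for native AbDapE and 6 µM for SeMet AbDapE, with DMSO kept below 5%. Tm comes from the negative first derivative of the melting curves, further differentiated to the third derivative. Ki is calculated from Tm plotted against log[test compound] using a derived van't Hoff equation.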

AbDapE-SeMet = AbDapE-SeMet (Acinetobacter baumannii, UniProt A3M8H2); assay: Thermal shift assay, AbDapE-SeMet; assay type: binding; conditions: 6 μM AbDapE-SeMet + 10× dye
Sequence of AbDapE-SeMet (A3M8H2 whole entry): as above
Method in brief: as §1

AbDapE [4] = target: T2, AbDapE; assay: DapE ninhydrin enzyme inhibition assay, AbDapE; assay type: biochemical; conditions: kinetic assays, modified ninhydrin assay
Method in brief: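 Purified His-tag-cleaved AbDapE at 8 nM final in 50 mM HEPES pH 7.5, 30 °C. Test compound (DMSO, 5% final) is preincubated with enzyme for 10 min before 2 mM N6-methyl-L,L-SDAP. After 10 min, heat to 100 °C for 1 min, chill, add 2% ninhydrin, 80 °C for 15 min, then read A570.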

DapE = DapE from E. faecium and E. coli studied; cited from earlier work
[5] = 0.001 mM Li2SO4, 200 nM HiDapE + 10× dye
[6] = 0.005 mM Li2SO4, 200 nM HiDapE + 10× dye
[7] = 0.1 mM Li2SO4, 200 nM HiDapE + 10× dye
[8] = 0.5 mM Li2SO4, 200 nM HiDapE + 10× dye
[9] = 1 mM Li2SO4, 200 nM HiDapE + 10× dye
[10] = 5 mM Li2SO4, 200 nM HiDapE + 10× dye
[11] = 10 mM Li2SO4, 200 nM HiDapE + 10× dye
[12] = 30 mM Li2SO4, 200 nM HiDapE + 10× dye
[13] = 50 mM Li2SO4, 200 nM HiDapE + 10× dye
[14] = 60 mM Li2SO4, 200 nM HiDapE + 10× dye
[15] = 70 mM Li2SO4, 200 nM HiDapE + 10× dye

- Tm1 HiDapE (HiDapE [1]; [5]): 51.7 ± 0.3 °C
- Tm2 HiDapE (HiDapE [1]; [5]): 75.6 ± 0.3 °C
- Tm1 HiDapE (HiDapE [1]; [6]): 51.4 ± 0.2 °C
- Tm2 HiDapE (HiDapE [1]; [6]): 76.2 ± 0.5 °C
- Tm1 HiDapE (HiDapE [1]; [7]): 52.7 ± 0.4 °C
- Tm2 HiDapE (HiDapE [1]; [7]): 76.1 ± 0.6 °C
- Tm1 HiDapE (HiDapE [1]; [8]): 51.2 ± 0.7 °C
- Tm2 HiDapE (HiDapE [1]; [8]): 78.3 ± 0.1 °C
- Tm1 HiDapE (HiDapE [1]; [9]): 50.7 ± 0.2 °C
- Tm2 HiDapE (HiDapE [1]; [9]): 77.8 ± 0.1 °C
- Tm1 HiDapE (HiDapE [1]; [10]): 51.2 ± 0.6 °C
- Tm2 HiDapE (HiDapE [1]; [10]): 77.7 ± 0.1 °C
- Tm1 HiDapE (HiDapE [1]; [11]): 51.2 ± 0.6 °C
- Tm2 HiDapE (HiDapE [1]; [11]): 77.4 ± 0.1 °C
- Tm1 HiDapE (HiDapE [1]; [12]): 52.6 ± 0.5 °C
- Tm2 HiDapE (HiDapE [1]; [12]): 74.6 ± 0.3 °C
- Tm1 HiDapE (HiDapE [1]; [13]): 53.3 ± 0.5 °C
- Tm2 HiDapE (HiDapE [1]; [13]): 75.9 ± 0.1 °C
- Tm1 HiDapE (HiDapE [1]; [14]): 53.3 ± 0.3 °C
- Tm2 HiDapE (HiDapE [1]; [14]): 73.8 ± 0.1 °C
- Tm1 HiDapE (HiDapE [1]; [15]): 54.4 ± 0.5 °C
- Tm2 HiDapE (HiDapE [1]; [15]): 76.6 ± 0.1 °C
- Ki (HiDapE [1]; read-out: Ki (HiDapE, thermal shift), Tm vs log [concentration], derived Van't Hoff equation, 200 nM HiDapE + 10× dye): 18.4 mM
- Effect on stability (Tm) of HiDapE, in words (HiDapE [1]; thermal shift assays): stabilize HiDapE
- Tm1 AbDapE (AbDapE [3]; 0.001 mM Li2SO4): 41.4 ± 0.1 °C
- Tm2 AbDapE (AbDapE [3]; 0.001 mM Li2SO4): 63.1 ± 0.1 °C
- Tm1 AbDapE (AbDapE [3]; 0.005 mM Li2SO4): 41.8 ± 0.2 °C
- Tm2 AbDapE (AbDapE [3]; 0.005 mM Li2SO4): 62.8 ± 0.2 °C
- Tm1 AbDapE (AbDapE [3]; 0.1 mM Li2SO4): 41.6 ± 0.1 °C
- Tm2 AbDapE (AbDapE [3]; 0.1 mM Li2SO4): 62.2 ± 0.1 °C
- Tm1 AbDapE (AbDapE [3]; 0.5 mM Li2SO4): 41.7 ± 0.1 °C
- Tm2 AbDapE (AbDapE [3]; 0.5 mM Li2SO4): 63.1 ± 0.1 °C
- Tm1 AbDapE (AbDapE [3]; 1 mM Li2SO4): 41.3 ± 0.1 °C
- Tm2 AbDapE (AbDapE [3]; 1 mM Li2SO4): 63.0 ± 0.1 °C
- Tm1 AbDapE (AbDapE [3]; 5 mM Li2SO4): 41.6 ± 0.1 °C
- Tm2 AbDapE (AbDapE [3]; 5 mM Li2SO4): 61.5 ± 0.2 °C
- Tm1 AbDapE (AbDapE [3]; 10 mM Li2SO4): 41.5 ± 0.1 °C
- Tm2 AbDapE (AbDapE [3]; 10 mM Li2SO4): 60.4 ± 0.1 °C
- Tm1 AbDapE (AbDapE [3]; 30 mM Li2SO4): 42.2 ± 0.2 °C
- Tm2 AbDapE (AbDapE [3]; 30 mM Li2SO4): 59.1 ± 0.2 °C
- Tm1 AbDapE (AbDapE [3]; 50 mM Li2SO4): 42.1 ± 0.1 °C
- Tm2 AbDapE (AbDapE [3]; 50 mM Li2SO4): 58.3 ± 0.1 °C
- Tm1 AbDapE (AbDapE [3]; 60 mM Li2SO4): 42.4 ± 0.2 °C
- Tm2 AbDapE (AbDapE [3]; 60 mM Li2SO4): 57.5 ± 0.1 °C
- Tm1 AbDapE (AbDapE [3]; 70 mM Li2SO4): 42.4 ± 0.3 °C
- Tm2 AbDapE (AbDapE [3]; 70 mM Li2SO4): 56.7 ± 0.2 °C
- Tm AbDapE-SeMet (AbDapE-SeMet; 0.001 mM Li2SO4): 64.2 ± 0.7 °C
- Tm AbDapE-SeMet (AbDapE-SeMet; 0.005 mM Li2SO4): 64.1 ± 0.3 °C
- Tm AbDapE-SeMet (AbDapE-SeMet; 0.1 mM Li2SO4): 64.0 ± 0.2 °C
- Tm AbDapE-SeMet (AbDapE-SeMet; 0.5 mM Li2SO4): 64.9 ± 0.1 °C
- Tm AbDapE-SeMet (AbDapE-SeMet; 1 mM Li2SO4): 64.7 ± 0.5 °C
- Tm AbDapE-SeMet (AbDapE-SeMet; 5 mM Li2SO4): 65.2 ± 0.1 °C
- Tm AbDapE-SeMet (AbDapE-SeMet; 10 mM Li2SO4): 65.0 ± 0.3 °C
- Tm AbDapE-SeMet (AbDapE-SeMet; 50 mM Li2SO4): 63.1 ± 0.1 °C
- Tm AbDapE-SeMet (AbDapE-SeMet; 70 mM Li2SO4): 61.8 ± 0.1 °C
- Mode of inhibition of AbDapE (AbDapE [4]): competitive inhibitors
Structure (SMILES): O=S(=O)([O-])[O-].[Li+].[Li+] [Lithium sulfate]
- IC50 (HiDapE [2]): 13.8 mM

Structure (SMILES): Cc1ccccc1C(OCCN(C)C)c1ccccc1 (stereo not shown) [orphenadrine]
- Effect on Tm values of DapE, in words (DapE): lowering of the Tm values
